ChEMBL document CHEMBL4513216, “Probing the Open Global Health Chemical Diversity Library for Multistage-Active Starting Points for Next-Generation Antimalarials” (ACS Infect Dis, 2020)

Assay: Toxicity liver stage against HepG2, at 10uM
Assay type: cell-based
Design: test concentration 10 uM, cell line HepG2-A16-CD81EGFP
Conditions: human, HepG2-A16-CD81EGFP cells; read-out: INHIBITION
Method in brief: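 Uninfected HepG2-A16-CD81EGFP cells, 3 × 10^3 per well, 1536-well, plated on prespotted compound at 10 μM final, parasite-free screening media added to match infected plates; puromycin 10 μM positive, DMSO 0.5% negative; run in parallel with 48 h PbLuc assay at 37 °C, 5% CO2; viability by CellTiter-Glo luminescence, normalized to controls.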

CN(C)CCCNCC1CCOC(C)(C)C1 (stereo unspecified)
cytotoxicity at 10 µM: -8.02%

CO[C@@H]1CN(c2ccccc2)S(=O)(=O)[C@@]12CCN(S(C)(=O)=O)C2
cytotoxicity at 10 µM: 2.21%

O=C(c1ccccc1)N(CC1CC1)c1cccnc1
cytotoxicity at 10 µM: 7.27%

Cc1c(OCC(=O)NCc2ccccc2Cl)c(=O)ccn1C
cytotoxicity at 10 µM: -40.5%

CCOC(=O)Cc1csc(NC(=O)c2cc(=O)c(OC)c[nH]2)n1
cytotoxicity at 10 µM: -43.8%

COc1cn(CC(=O)N2CCN(c3ccc(F)cc3)CC2)c(C)cc1=O
cytotoxicity at 10 µM: 2.29%

COCCCNC(=O)C1CN(C(=O)c2cnccn2)C1
cytotoxicity at 10 µM: 0.722%

CCC(C)N1CCc2c(C(=O)N3CCOCC3)n[nH]c2C1 (stereo unspecified)
cytotoxicity at 10 µM: 1.88%

Cn1cc(CN2CCCn3cnc(COCc4ccco4)c3C2)cn1
cytotoxicity at 10 µM: 7.61%

Cc1ccn(CC(=O)Nc2cc(-c3ccncc3)[nH]n2)n1
cytotoxicity at 10 µM: -14.8%

CNc1cnc(CC2COCCN(CCOc3ccccc3)C2)cn1 (stereo unspecified)
cytotoxicity at 10 µM: -0.257%

Cc1cc2cc(C(=O)N[C@@H]3CC[C@@H](N4CCNC(=O)C4)[C@@H]3O)ccc2o1
cytotoxicity at 10 µM: -5%

Cc1nc(-c2ccccc2)sc1CNC(=O)c1ccc(=O)n(C)c1
cytotoxicity at 10 µM: -6.09%

O=C(Nc1cccnc1N1CCSCC1)c1ccc2c(c1)CCO2
cytotoxicity at 10 µM: -0.678%

CCOCCOC(C)C(=O)Nc1ccnn1-c1ccccc1C (stereo unspecified)
cytotoxicity at 10 µM: -0.308%

CCc1nc(NS(=O)(=O)c2cccc(F)c2C)no1
cytotoxicity at 10 µM: 5.18%

c1ncn(Cc2ccc(CNCc3ccc4c(c3)OCCO4)cc2)n1
cytotoxicity at 10 µM: -1.66%

O=C(Nc1ccccc1)C1CCCN(C(=O)Cn2cncn2)C1 (stereo unspecified)
cytotoxicity at 10 µM: 16.3%

O=C(NCCCC(=O)N1Cc2ccccc2C1)NCc1nccs1
cytotoxicity at 10 µM: -1.37%

Cc1nc(CNC(C)c2cccc(S(=O)(=O)N(C)C)c2)no1 (stereo unspecified)
cytotoxicity at 10 µM: 0.956%

CCOc1cncc(N2CCN(c3ccccc3O)CC2)n1
cytotoxicity at 10 µM: 25.7%

CC(C)(C)c1cnc(CN2CCC(CO)CC2)o1
cytotoxicity at 10 µM: -5.6%

CN1CCN(C(=O)C2SCCc3sccc32)CC1 (stereo unspecified)
cytotoxicity at 10 µM: -12.6%

CN(CCOc1cccc(CNS(C)(=O)=O)c1)C1CCOCC1
cytotoxicity at 10 µM: 2.37%

CC(C)NC(=O)CCNC(=O)c1cc(Br)cn1C(C)C
cytotoxicity at 10 µM: 4.33%

NC(=O)c1ccc(N2CCCCC2)c(NC(=O)c2ccc(Br)cc2)c1
cytotoxicity at 10 µM: 11.1%

Fc1ccc(CN2CCOC(Cn3cncn3)C2)c2ncccc12 (stereo unspecified)
cytotoxicity at 10 µM: 0.219%

Cc1cc(C)n(C2CN(CC(=O)N(C)Cc3ccco3)C2)n1
cytotoxicity at 10 µM: -4.42%

CNc1cc(N2CCCC2CNCc2cccc(C(N)=O)c2)ncn1 (stereo unspecified)
cytotoxicity at 10 µM: -7.72%

Cc1nc(C)n(C2CCCN(C(=O)Cc3ccc4c(c3)CCC4)C2)n1 (stereo unspecified)
cytotoxicity at 10 µM: -10.3%

Clc1ccc(-c2cnc(CNC3CCc4ncnn4C3)o2)cc1 (stereo unspecified)
cytotoxicity at 10 µM: -4.36%

N#Cc1c(Cl)nsc1N1CCN(CC2CC2)CC1
cytotoxicity at 10 µM: 28.5%

Cc1cnn(CCNCc2c(C)nn(Cc3ccccc3)c2C)c1
cytotoxicity at 10 µM: -3.46%

CC(C)CN(CC(O)c1ccc(F)cc1)C(=O)c1cc[nH]n1 (stereo unspecified)
cytotoxicity at 10 µM: -5.71%

Cc1nc(C(C)C)sc1C(=O)NS(=O)(=O)c1ccc(C#N)cc1
cytotoxicity at 10 µM: -6.94%

CC(C)n1nc(CN2CCCC2=O)c2c1CN(C(=O)c1ccco1)C2
cytotoxicity at 10 µM: 5.35%

COc1cccc(OC)c1-c1ccnc2cc(CC(=O)NC3CC3)nn12
cytotoxicity at 10 µM: -2.67%

CCNc1nc(-c2cccnc2)c(-c2ccnc(N3CCOCC3)n2)s1
cytotoxicity at 10 µM: -10.1%

CCc1cc(N2CCCC(CC)(C(=O)O)C2)nc(N2CCOCC2)n1 (stereo unspecified)
cytotoxicity at 10 µM: 0.701%

COc1cccc2ccc(CN3CCN(c4ncccn4)CC3)nc12
cytotoxicity at 10 µM: -2.13%

CCOc1cc(CNCc2nc(C)cc(=O)[nH]2)c(Cl)cc1OC(C)C
cytotoxicity at 10 µM: -7.83%

O=C1N(CCCc2ccccc2)CCCC1(O)CNCC1CCCCC1 (stereo unspecified)
cytotoxicity at 10 µM: -0.106%

CC(=O)Nc1ccc2nc(-c3nccn3CCCN(C)C)ccc2c1
cytotoxicity at 10 µM: -6.07%

CCc1ncc2c(n1)CN(C(=O)c1c(C)[nH]c(C(C)=O)c1C)C2
cytotoxicity at 10 µM: -45.9%

COCCn1cnnc1Cn1ccnc1-c1ccsc1
cytotoxicity at 10 µM: 8.61%

CCOc1ccc(CNCc2cccnc2N(C)C)cc1
cytotoxicity at 10 µM: -6.5%

COc1cccc(Cl)c1-c1cc(CN)ccc1F
cytotoxicity at 10 µM: -5.3%

Cc1cc(C(=O)N2CCC(CCn3cccn3)CC2)c(C)o1
cytotoxicity at 10 µM: -5.27%

Cc1cc(C)n(Cc2cc(C(=O)N3CCCC3c3ccccn3)n[nH]2)n1 (stereo unspecified)
cytotoxicity at 10 µM: 0.739%

Cc1cc2nc(C(C)C)cc(NCCc3cccn3C)n2n1
cytotoxicity at 10 µM: 0.407%

CCCN1CCN(Cc2cn(CCC(N)=O)c3ccccc23)CC1
cytotoxicity at 10 µM: 4.7%

Cc1ccsc1C(=O)NCc1ccnc(OCC(F)(F)F)c1
cytotoxicity at 10 µM: -6.19%

CC(NC(=O)NCCOc1ccc(Cl)cc1)c1nncn1C (stereo unspecified)
cytotoxicity at 10 µM: -8.47%

CC(O)CNC(=O)NCc1ccc(N2CCNC(=O)C2)cc1 (stereo unspecified)
cytotoxicity at 10 µM: -7.23%

CCc1cnc(CN(C(C)=O)C2CCN(CCc3cccs3)C2)o1 (stereo unspecified)
cytotoxicity at 10 µM: -6.78%

CC(C)c1ncc2c(n1)CN(Cc1nc(Cc3ccccc3)no1)CC2
cytotoxicity at 10 µM: -14.6%

CCC(CNC(=O)Nc1cnn(CC)c1)N1CCCC1 (stereo unspecified)
cytotoxicity at 10 µM: -1.47%

CN1CCOC(CNCCc2ccccn2)C1 (stereo unspecified)
cytotoxicity at 10 µM: -4.77%

Cc1nc(C)n(CC2CCCN2Cc2nc3ccccc3nc2C)n1 (stereo unspecified)
cytotoxicity at 10 µM: 6.21%

Cc1ccc(-c2nc(CN3CCC(C(=O)N(C)C)CC3)cs2)o1
cytotoxicity at 10 µM: 1.32%

Cc1ccc(C)c(NC(=O)N(C)Cc2cnn(C)c2)c1
cytotoxicity at 10 µM: -3.02%

c1csc(-c2noc(CCCN3CCCC3Cn3cccn3)n2)c1 (stereo unspecified)
cytotoxicity at 10 µM: -7.47%

COCCNC(=O)Nc1ccc(F)c(C(N)=O)c1
cytotoxicity at 10 µM: -6.46%

CC(=O)Nc1nc(CN2CCCC2Cn2cc(C)cn2)cs1 (stereo unspecified)
cytotoxicity at 10 µM: 3.22%

CO[C@@H]1CCN(S(=O)(=O)c2cn(C)cn2)[C@H]1Cc1ccncc1
cytotoxicity at 10 µM: 4.05%

CC(=O)N1[C@@H](C(=O)NCC2CC2)C[C@@H]2CN(Cc3nccs3)C[C@@H]21
cytotoxicity at 10 µM: 1.7%

Cn1cccc1CN1CCC2(CC1)CCN(C(=O)c1cnccn1)CC2
cytotoxicity at 10 µM: -147%

O=C([C@H]1CN(Cc2ccoc2)C[C@H]2OCC[C@@H]12)N1CCCCO1
cytotoxicity at 10 µM: 7.86%

O=C(NCCc1cccs1)[C@H]1CO[C@H]2CCNC[C@H]2C1
cytotoxicity at 10 µM: 2.11%

COc1ccc(CN2CC[C@H]3[C@H]2CCN3C(=O)c2cnn(C)c2)cc1
cytotoxicity at 10 µM: 7.9%

O=C1N(Cc2ccncc2)CCC12CCCN(c1ncc(F)cn1)C2 (stereo unspecified)
cytotoxicity at 10 µM: -7.38%

CC(C)C(=O)N1CCc2onc(C(=O)NCCN(C)C)c2C1
cytotoxicity at 10 µM: 5.56%

CN(C)C(=O)COCc1nnc2n1CCN(Cc1ccsc1)C2
cytotoxicity at 10 µM: 7.16%

Cc1nc(CN2C[C@@H]3CN(C(=O)c4cccn4C)C[C@@H]3C2=O)cs1
cytotoxicity at 10 µM: 1.88%

CC1CCN(C(=O)[C@H]2CC[C@@H]3[C@@H](CCN3Cc3nccs3)O2)CC1
cytotoxicity at 10 µM: 4.62%

Cc1ccc(N2CCC3(CN(CCO)CCC3(F)F)C2)nn1 (stereo unspecified)
cytotoxicity at 10 µM: 7.28%

CC1N(c2cnn(C)c2)C(=O)COC12CCN(c1ccccn1)CC2 (stereo unspecified)
cytotoxicity at 10 µM: -5.31%

Cn1cc(CN2C[C@@H]3COC[C@@H](C(=O)N4CCCCO4)[C@@H]3C2)cn1
cytotoxicity at 10 µM: -1.57%

COCCN1C[C@@H]2[C@@H](OC)CCN(C(=O)Cc3ccsc3)[C@@H]2C1
cytotoxicity at 10 µM: 7.68%

O=C(Cc1cccc(F)c1)N1CCN2C[C@H](Oc3cncnc3)C[C@H]2C1
cytotoxicity at 10 µM: 6.1%

O=C(CC1[C@H]2CN(C(=O)Cc3ccccn3)C[C@@H]12)Nc1cccnc1 (stereo partly specified)
cytotoxicity at 10 µM: 10.1%
